Data: publication PMC3434103 (The Journal of General Physiology, 2012)
Entries after “also recorded” stand apart in the source; their conditions may differ. Ends that are not written are not given here.

Columns and labels:
[1] = molecular target: recombinant WT mouse RyR2 (Mus musculus, UniProt E9Q401); assay: TAA block of EMD 41000-activated WT RyR2, single channel in planar bilayer; assay type: biochemical
WT mouse RyR2 = assay: TAA block of ryanodine-modified WT RyR2, single channel; assay type: biochemical; conditions: 60 mV; for rate of dissociation (koff), difference TBA vs TPeA: 200 µM TBA or 100 µM TPeA, 1 µM ryanodine-modified; for level of block: ryanodine-modified WT, 100 µM TPeA (200 µM TBA)
Outline: (§1)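 Ryanodine-modified single channels were used: purified HEK293-expressed mouse RyR2 (WT or mutant) in PE bilayers, symmetrical KCl/HEPES pH 7.2, room temperature. TAA was added to […], with the holding potential at 60 mV. Data were filtered at 5 kHz and sampled at 20 kHz. Open and blocked lifetimes came from 50% threshold analysis of ≥2 min records, and blocking parameters were derived from them. Mean ± SEM, unpaired t tests.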

K^+ channels = conditions: quoted range, ref Faraldo-Gómez et al., 2007; cited from earlier work
KcsA = conditions: cytosolic cavity of KcsA; ref Faraldo-Gómez et al., 2007; cited from earlier work
I4861A RyR2 [2] = molecular target: T1, I4861A RyR2 (Mus musculus, UniProt E9Q401, I4860A/I4861A); assay: TPeA block of EMD 41000-activated I4861A RyR2; assay type: biochemical; conditions: 60 mV
I4862A RyR2 [3] = molecular target: T2, I4862A RyR2 (Mus musculus, UniProt E9Q401, I4861A); assay: TPeA block of EMD 41000-activated I4862A RyR2; assay type: biochemical; conditions: 60 mV
L4865A RyR2 [4] = molecular target: T3, L4865A RyR2 (Mus musculus, UniProt E9Q401, L4864A); assay: TPeA block of EMD 41000-activated L4865A RyR2; assay type: biochemical; conditions: 60 mV
I4861A RyR2 [5] = molecular target: T1, I4861A RyR2; assay: TPeA block of ryanodine-modified I4861A RyR2; assay type: biochemical; conditions: 100 µM TPeA, 60 mV
Outline: as §1

I4862A RyR2 [6] = molecular target: T2, I4862A RyR2; assay: TPeA block of ryanodine-modified I4862A RyR2; assay type: biochemical; conditions: 100 µM TPeA, 60 mV
Outline: as §1

L4865A RyR2 [7] = molecular target: T3, L4865A RyR2; assay: TPeA block of ryanodine-modified L4865A RyR2; assay type: biochemical; conditions: 100 µM TPeA, 60 mV
Outline: as §1

I4867A RyR2 [8] = molecular target: T4, I4867A RyR2 (Mus musculus, UniProt E9Q401, I4866A); assay: TPeA block of ryanodine-modified I4867A RyR2; assay type: biochemical; conditions: 100 µM TPeA, 60 mV
Outline: as §1

F4870A RyR2 [9] = molecular target: T5, F4870A RyR2 (Mus musculus, UniProt E9Q401, F4869A); assay: TPeA block of ryanodine-modified F4870A RyR2; assay type: biochemical; conditions: 100 µM TPeA, 60 mV
Outline: as §1

RyR2 = assay: ShBP block of RyR2 in symmetrical 610 mM KCl; assay type: biochemical; conditions: for block at high K+ activity: preliminary, symmetrical 610 mM KCl plus up to 100 µM EMD 41000
[10] = molecular target: WT recombinant ryanodine-modified RyR2 channels (Mus musculus, UniProt E9Q401); assay: biochemical
I4861A RyR2 [11] = molecular target: T1, I4861A RyR2; assay: Ryanodine modification of I4861A RyR2; assay type: biochemical
Outline: (§2)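 Mouse RyR2 (WT or TM10 alanine mutants) was expressed in HEK293 cells by Ca²⁺ phosphate transfection for 48 h, solubilized in CHAPS/phosphatidylcholine and purified on a 0–40% sucrose gradient. Single channels were incorporated into PE bilayers with the cytosolic side cis, in symmetrical KCl with 20 mM HEPES pH 7.2, at 22 ± 2°C. After 1 µM ryanodine, amplitudes were read at 60 mV. Mean ± SEM, n = 4–7, unpaired t test.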

I4862A RyR2 [12] = molecular target: T2, I4862A RyR2; assay: Ryanodine modification of I4862A RyR2; assay type: biochemical
Outline: as §2

L4865A RyR2 [13] = molecular target: T3, L4865A RyR2; assay: Ryanodine modification of L4865A RyR2; assay type: biochemical
Outline: as §2

I4867A RyR2 [14] = molecular target: T4, I4867A RyR2; assay: Ryanodine modification of I4867A RyR2; assay type: biochemical
Outline: as §2

F4870A RyR2 [15] = molecular target: T5, F4870A RyR2; assay: Ryanodine modification of F4870A RyR2; assay type: biochemical
Outline: as §2

[16] = 1 µM ryanodine, 60 mV, lower than WT

T1 sequence (E9Q401 whole entry I4860A/I4861A): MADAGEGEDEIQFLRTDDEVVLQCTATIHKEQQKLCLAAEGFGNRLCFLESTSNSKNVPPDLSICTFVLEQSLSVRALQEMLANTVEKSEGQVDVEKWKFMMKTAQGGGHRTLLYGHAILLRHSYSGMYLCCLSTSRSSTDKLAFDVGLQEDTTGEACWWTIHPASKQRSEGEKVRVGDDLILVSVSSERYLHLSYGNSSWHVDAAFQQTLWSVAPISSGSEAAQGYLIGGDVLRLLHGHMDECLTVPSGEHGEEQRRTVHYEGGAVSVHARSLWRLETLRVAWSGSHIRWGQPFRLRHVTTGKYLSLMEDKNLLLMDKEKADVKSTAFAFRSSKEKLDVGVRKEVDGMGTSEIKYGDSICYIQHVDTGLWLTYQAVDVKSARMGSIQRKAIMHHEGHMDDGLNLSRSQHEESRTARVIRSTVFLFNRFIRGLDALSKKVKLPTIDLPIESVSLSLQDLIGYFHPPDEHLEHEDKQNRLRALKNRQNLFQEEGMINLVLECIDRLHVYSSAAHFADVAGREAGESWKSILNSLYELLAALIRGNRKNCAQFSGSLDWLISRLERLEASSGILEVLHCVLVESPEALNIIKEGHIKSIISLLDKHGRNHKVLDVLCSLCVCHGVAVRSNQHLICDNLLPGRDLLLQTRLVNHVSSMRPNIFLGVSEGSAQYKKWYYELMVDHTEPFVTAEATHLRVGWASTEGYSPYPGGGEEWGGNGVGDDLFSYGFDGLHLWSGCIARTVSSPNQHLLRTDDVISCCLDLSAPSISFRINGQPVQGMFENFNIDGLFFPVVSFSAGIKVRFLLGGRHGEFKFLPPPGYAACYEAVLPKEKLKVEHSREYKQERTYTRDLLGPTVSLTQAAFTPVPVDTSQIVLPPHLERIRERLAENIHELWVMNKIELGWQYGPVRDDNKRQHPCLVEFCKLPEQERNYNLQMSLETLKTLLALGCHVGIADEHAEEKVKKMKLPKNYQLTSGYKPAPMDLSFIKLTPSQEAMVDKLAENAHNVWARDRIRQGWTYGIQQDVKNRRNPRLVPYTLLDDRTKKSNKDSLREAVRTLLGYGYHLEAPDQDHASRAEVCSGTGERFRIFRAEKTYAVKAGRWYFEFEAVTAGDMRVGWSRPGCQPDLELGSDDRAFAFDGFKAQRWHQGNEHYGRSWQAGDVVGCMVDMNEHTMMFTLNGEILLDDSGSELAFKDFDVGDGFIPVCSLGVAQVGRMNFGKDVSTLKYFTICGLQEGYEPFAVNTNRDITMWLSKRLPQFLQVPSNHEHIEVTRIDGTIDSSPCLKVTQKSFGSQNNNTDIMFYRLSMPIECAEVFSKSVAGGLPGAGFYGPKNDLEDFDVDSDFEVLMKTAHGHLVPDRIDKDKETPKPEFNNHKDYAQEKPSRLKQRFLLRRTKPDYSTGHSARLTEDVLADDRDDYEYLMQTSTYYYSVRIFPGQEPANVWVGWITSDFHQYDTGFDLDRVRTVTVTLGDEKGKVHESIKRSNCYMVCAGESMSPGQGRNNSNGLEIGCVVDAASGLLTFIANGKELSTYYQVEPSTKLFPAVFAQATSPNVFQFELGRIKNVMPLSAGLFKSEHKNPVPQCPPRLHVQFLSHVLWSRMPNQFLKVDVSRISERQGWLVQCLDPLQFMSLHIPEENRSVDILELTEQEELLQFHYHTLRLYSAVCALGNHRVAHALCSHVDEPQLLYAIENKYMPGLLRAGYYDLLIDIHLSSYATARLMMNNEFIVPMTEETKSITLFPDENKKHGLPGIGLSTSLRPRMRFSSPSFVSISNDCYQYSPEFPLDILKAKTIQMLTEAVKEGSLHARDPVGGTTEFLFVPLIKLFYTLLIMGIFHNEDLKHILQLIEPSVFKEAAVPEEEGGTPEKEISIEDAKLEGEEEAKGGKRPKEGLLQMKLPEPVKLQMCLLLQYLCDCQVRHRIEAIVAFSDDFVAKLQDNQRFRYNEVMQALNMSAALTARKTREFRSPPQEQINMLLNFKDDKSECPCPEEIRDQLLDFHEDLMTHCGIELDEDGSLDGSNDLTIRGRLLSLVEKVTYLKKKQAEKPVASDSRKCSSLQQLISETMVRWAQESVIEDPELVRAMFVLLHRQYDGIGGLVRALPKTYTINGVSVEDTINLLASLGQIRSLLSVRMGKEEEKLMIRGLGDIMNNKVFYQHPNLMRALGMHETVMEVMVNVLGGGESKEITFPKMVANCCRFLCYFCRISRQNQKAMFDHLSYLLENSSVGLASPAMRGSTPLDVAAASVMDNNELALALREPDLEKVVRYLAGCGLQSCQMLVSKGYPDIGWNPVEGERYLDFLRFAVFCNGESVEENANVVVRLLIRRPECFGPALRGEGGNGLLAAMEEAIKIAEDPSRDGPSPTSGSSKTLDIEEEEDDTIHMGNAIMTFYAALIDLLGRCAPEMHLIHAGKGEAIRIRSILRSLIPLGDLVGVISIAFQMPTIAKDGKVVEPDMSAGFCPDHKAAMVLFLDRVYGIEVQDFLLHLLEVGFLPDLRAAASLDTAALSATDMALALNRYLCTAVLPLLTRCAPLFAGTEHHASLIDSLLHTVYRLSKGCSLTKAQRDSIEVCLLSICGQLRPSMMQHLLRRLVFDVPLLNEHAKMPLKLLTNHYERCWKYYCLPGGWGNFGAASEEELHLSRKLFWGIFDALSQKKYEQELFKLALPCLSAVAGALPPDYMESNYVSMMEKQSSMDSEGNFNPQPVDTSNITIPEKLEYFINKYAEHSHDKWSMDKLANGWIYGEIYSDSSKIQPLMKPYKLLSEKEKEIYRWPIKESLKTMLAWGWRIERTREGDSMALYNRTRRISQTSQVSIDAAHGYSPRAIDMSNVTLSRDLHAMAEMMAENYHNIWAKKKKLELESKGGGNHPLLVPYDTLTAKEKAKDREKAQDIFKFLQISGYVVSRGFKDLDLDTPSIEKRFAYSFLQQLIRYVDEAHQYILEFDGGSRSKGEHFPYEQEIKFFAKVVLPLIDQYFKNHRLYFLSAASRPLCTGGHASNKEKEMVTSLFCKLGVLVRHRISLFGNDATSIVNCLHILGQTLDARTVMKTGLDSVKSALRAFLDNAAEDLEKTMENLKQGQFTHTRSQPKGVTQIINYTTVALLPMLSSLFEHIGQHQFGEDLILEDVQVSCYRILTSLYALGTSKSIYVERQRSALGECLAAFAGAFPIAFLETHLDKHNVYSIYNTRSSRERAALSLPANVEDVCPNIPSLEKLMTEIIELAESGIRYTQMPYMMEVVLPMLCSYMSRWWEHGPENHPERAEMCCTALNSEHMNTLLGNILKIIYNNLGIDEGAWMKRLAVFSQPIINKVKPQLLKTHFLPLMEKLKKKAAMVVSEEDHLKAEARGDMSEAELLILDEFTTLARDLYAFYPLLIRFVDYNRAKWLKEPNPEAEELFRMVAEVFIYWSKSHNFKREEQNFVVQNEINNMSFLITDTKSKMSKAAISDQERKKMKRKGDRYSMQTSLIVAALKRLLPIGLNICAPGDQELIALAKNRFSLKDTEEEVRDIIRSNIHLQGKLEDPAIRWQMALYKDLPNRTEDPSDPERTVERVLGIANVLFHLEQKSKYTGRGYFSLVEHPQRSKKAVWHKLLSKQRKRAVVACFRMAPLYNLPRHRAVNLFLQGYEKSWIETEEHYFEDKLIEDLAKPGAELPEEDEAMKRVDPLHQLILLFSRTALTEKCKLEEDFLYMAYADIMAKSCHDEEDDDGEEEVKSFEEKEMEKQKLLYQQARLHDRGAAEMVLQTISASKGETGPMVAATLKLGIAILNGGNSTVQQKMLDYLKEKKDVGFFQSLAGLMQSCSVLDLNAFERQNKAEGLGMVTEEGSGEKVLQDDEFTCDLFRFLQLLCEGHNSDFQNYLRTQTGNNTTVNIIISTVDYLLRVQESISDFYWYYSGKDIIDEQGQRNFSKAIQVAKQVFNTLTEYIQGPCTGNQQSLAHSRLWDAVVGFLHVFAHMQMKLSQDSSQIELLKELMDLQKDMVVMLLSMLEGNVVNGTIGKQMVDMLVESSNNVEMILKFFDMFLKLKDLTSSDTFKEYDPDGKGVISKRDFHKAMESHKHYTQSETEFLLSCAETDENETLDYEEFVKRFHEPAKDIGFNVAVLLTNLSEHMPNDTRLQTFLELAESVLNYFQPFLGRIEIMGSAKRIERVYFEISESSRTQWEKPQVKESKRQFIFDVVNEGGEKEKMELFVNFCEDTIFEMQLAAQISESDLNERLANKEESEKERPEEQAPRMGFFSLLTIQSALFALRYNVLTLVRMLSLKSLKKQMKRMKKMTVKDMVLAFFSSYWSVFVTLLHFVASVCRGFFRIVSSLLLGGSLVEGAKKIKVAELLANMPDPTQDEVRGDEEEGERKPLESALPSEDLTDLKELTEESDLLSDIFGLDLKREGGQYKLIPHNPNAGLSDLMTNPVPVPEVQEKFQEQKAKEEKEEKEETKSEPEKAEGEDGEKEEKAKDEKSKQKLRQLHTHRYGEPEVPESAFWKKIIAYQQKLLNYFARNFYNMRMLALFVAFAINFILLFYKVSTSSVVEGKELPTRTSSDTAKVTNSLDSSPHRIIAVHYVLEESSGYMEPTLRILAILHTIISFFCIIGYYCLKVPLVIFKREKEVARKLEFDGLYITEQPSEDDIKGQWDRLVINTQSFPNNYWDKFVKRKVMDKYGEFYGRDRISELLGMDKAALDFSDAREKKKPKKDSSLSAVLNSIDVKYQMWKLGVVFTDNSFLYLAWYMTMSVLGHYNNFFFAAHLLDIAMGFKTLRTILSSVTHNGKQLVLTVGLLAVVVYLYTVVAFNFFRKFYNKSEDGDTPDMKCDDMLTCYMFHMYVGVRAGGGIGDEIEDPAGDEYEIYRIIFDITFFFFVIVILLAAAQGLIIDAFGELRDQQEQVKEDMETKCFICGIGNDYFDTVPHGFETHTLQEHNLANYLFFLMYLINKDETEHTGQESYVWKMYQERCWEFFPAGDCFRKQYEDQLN
T3 sequence (E9Q401 whole entry L4864A): as the sequence (E9Q401 whole entry I4860A/I4861A) above, with A4860I, A4861I, L4864A counted along it
T4 sequence (E9Q401 whole entry I4866A): as the sequence (E9Q401 whole entry I4860A/I4861A) above, with A4860I, A4861I, I4866A counted along it
T5 sequence (E9Q401 whole entry F4869A): as the sequence (E9Q401 whole entry I4860A/I4861A) above, with A4860I, A4861I, F4869A counted along it
Chain of recombinant WT mouse RyR2 (E9Q401 whole entry): as the sequence (E9Q401 whole entry I4860A/I4861A) above, with A4860I, A4861I counted along it
T2 sequence (E9Q401 whole entry I4861A): as the sequence (E9Q401 whole entry I4860A/I4861A) above, with A4860I counted along it

For `CCCC[N+](CCCC)(CCCC)CCCC` [TBA, tetrabutylammonium], the Kd [1] was 179 µM, the koff [1] was 412 s⁻¹ and the “rate of dissociation (koff), difference TBA vs TPeA” value (WT mouse RyR2) was “very marked difference in the rates of dissociation of TBA and TPeA is retained”. For the same molecule, the level of block (WT mouse RyR2) was “completely occlude the RyR2 pore”, the koff (K^+ channels) was 10 to 200 s⁻¹ and the pore occlusion (KcsA) was “fully occludes the pore of the channel”.
For `CCCCCC[N+](CCCCCC)(CCCCCC)CCCCCC` [THexA, tetrahexylammonium], the Kd [1] was 2.58 µM, the “fold increase in affinity between TBA and THexA” value ([1]; EMD 41000-activated, 610 mM K+, 60 mV, THexA relative to TBA) was 69.5 -fold and the “fold decrease in koff between TPeA and THexA” value ([1]; EMD 41000-activated, 610 mM K+, 60 mV, THexA relative to TPeA) was 1.7 -fold.
For `CCCCC[N+](CCCCC)(CCCCC)CCCCC` [TPeA, tetrapentylammonium], the “fold decrease in koff between TBA and TPeA” value ([1]; EMD 41000-activated, 610 mM K+, 60 mV, TPeA relative to TBA) was 22 -fold, the “rate of dissociation (koff), difference TBA vs TPeA” value (WT mouse RyR2) was “very marked difference in the rates of dissociation of TBA and TPeA is retained” and the level of block (WT mouse RyR2) was “to a level indistinguishable from the closed state; also recorded: completely occlude the RyR2 pore”. The “probability of block (1 − Po) vs WT” value (I4861A RyR2 [2]; 100 µM TPeA) was “reduced significantly”, the “rate of association (kon) vs WT” value (I4861A RyR2 [2]; 100 µM TPeA) was “unaffected” and the “rate of dissociation (koff) vs WT” value (I4861A RyR2 [2]; 100 µM TPeA) was “significantly increased rates of TPeA dissociation”. For the same molecule, the “residual current vs WT” value (I4861A RyR2 [2]; 100 µM TPeA) was “slightly lower than the equivalent current in the WT RyR2”, the “affinity (Kd) vs WT” value (I4861A RyR2 [2]; 100 µM TPeA, in words) was “significant decreases in TPeA affinity” and the “amplitude of full open state in presence of TPeA vs WT” value (“amplitude of full open state … vs WT” for short) (I4861A RyR2 [2]) was “indistinguishable from that of the WT channel”. The “probability of block (1 − Po) vs WT” value (I4862A RyR2 [3]; 100 µM TPeA) was “reduced significantly”, the “rate of association (kon) vs WT” value (I4862A RyR2 [3]; 100 µM TPeA) was “unaffected” and the “rate of dissociation (koff) vs WT” value (I4862A RyR2 [3]; 100 µM TPeA) was “significantly increased rates of TPeA dissociation, with the most dramatic effect seen in I4862A”. The “residual current vs WT” value (I4862A RyR2 [3]; 100 µM TPeA) was “indistinguishable from that of the WT channel”, the “affinity (Kd) vs WT” value (I4862A RyR2 [3]; 100 µM TPeA, in words) was “significant decreases in TPeA affinity” and the “amplitude of full open state … vs WT” value (I4862A RyR2 [3]) was “indistinguishable from that of the WT channel”. The “rate of association (kon) vs WT” value (L4865A RyR2 [4]; 100 µM TPeA) was “unaffected”, the “rate of dissociation (koff) vs WT” value (L4865A RyR2 [4]; 100 µM TPeA) was “significantly increased rates of TPeA dissociation” and the “residual current vs WT” value (L4865A RyR2 [4]; 100 µM TPeA) was “indistinguishable from that of the WT channel”. The “amplitude of full open state … vs WT” value (L4865A RyR2 [4]) was “indistinguishable from that of the WT channel”, the “koff vs WT” value (I4861A RyR2 [5]) was “significant increase in koff” and the “kon vs WT” value (I4861A RyR2 [5]) was “reduced significantly”. The level of block (I4861A RyR2 [5]) was “to a level indistinguishable from the closed state”, the “magnitude / probability of block (1 − Po) vs WT” value (“magnitude / probability … vs WT” for short) (I4861A RyR2 [5]) was “lower than that seen in the WT RyR channel” and the “affinity (Kd) vs WT” value (I4861A RyR2 [5]; in words) was “significant reduction in TPeA affinity”. The “koff vs WT” value (I4862A RyR2 [6]) was “significant increase in koff”, the “kon vs WT” value (I4862A RyR2 [6]) was “unaffected” and the level of block (I4862A RyR2 [6]) was “to a level indistinguishable from the closed state”. For the same molecule, the “magnitude / probability … vs WT” value (I4862A RyR2 [6]) was “lower than that seen in the WT RyR channel”, the “affinity (Kd) vs WT” value (I4862A RyR2 [6]; in words) was “significant reduction in TPeA affinity” and the “koff vs WT” value (L4865A RyR2 [7]) was “significant increase in koff”. The “kon vs WT” value (L4865A RyR2 [7]) was “unaffected”, the level of block (L4865A RyR2 [7]) was “to a level indistinguishable from the closed state” and the “magnitude / probability … vs WT” value (L4865A RyR2 [7]) was “lower than that seen in the WT RyR channel”. The “affinity (Kd) vs WT” value (L4865A RyR2 [7]; in words) was “significant reduction in TPeA affinity”, the “koff vs WT” value (I4867A RyR2 [8]) was “significant increase in koff” and the “kon vs WT” value (I4867A RyR2 [8]) was “reduced significantly”. The level of block (I4867A RyR2 [8]) was “to a level indistinguishable from the closed state”, the “magnitude / probability … vs WT” value (I4867A RyR2 [8]) was “lower than that seen in the WT RyR channel” and the “affinity (Kd) vs WT” value (I4867A RyR2 [8]; in words) was “significant reduction in TPeA affinity”. For the same molecule, the “koff vs WT” value (F4870A RyR2 [9]) was “significant increase in koff”, the “kon vs WT” value (F4870A RyR2 [9]) was “reduced significantly” and the level of block (F4870A RyR2 [9]) was “to a level indistinguishable from the closed state”. For the same molecule, the “magnitude / probability … vs WT” value (F4870A RyR2 [9]) was “lower than that seen in the WT RyR channel” and the “affinity (Kd) vs WT” value (F4870A RyR2 [9]; in words) was “significant reduction in TPeA affinity”.
For MAAVAGLYGLGEDRQHRKKQ [ShBP], the “reduction in Po” value (RyR2; 20 µM ShBP cytosolic, ryanodine-modified, symmetrical 610 mM KCl) was “no significant reduction in Po” and the “block at high K+ activity” value (RyR2) was “ineffective”.
With MAAVVGLYGLGEDRQHRKKQ [MHBPII] the “block at high K+ activity” value (RyR2) was “ineffective”.
MAQVQGLYGLGEDRQHRKKQ-NH2 [LHBP] showed a Kd [10] of 65.9 µM.
For MAVVAGLYGLGEDRQHRKKQ-NH2 [MHBPI], the Kd [10] was 27.8 µM.
With ryanodine the “amplitude of ryanodine-modified open state vs WT modified channel” value (I4861A RyR2 [11]; 1 µM ryanodine, 60 mV) was “not significantly different from that of the WT channel”, the “Po and unitary conductance on ryanodine modification” value (from here on “Po and unitary conductance”) (I4861A RyR2 [11]; ryanodine) was “characteristic increase in Po and reduction in unitary conductance” and the “amplitude of ryanodine-modified open state vs WT modified channel” value (I4862A RyR2 [12]; 1 µM ryanodine, 60 mV) was “not significantly different from that of the WT channel”. The “Po and unitary conductance” value (I4862A RyR2 [12]; ryanodine) was “characteristic increase in Po and reduction in unitary conductance”, the “reduction in conductance of ryanodine-modified state vs WT modified channel” value (“reduction in conductance” for short) (L4865A RyR2 [13]; [16]) was roughly 10% and the “Po and unitary conductance” value (L4865A RyR2 [13]; ryanodine) was “characteristic increase in Po and reduction in unitary conductance”. For the same molecule, the “reduction in conductance” value (I4867A RyR2 [14]; [16]) was roughly 10%, the “Po and unitary conductance” value (I4867A RyR2 [14]; ryanodine) was “characteristic increase in Po and reduction in unitary conductance” and the “reduction in conductance” value (F4870A RyR2 [15]; [16]) was roughly 10%. For the same molecule, the “Po and unitary conductance” value (F4870A RyR2 [15]; ryanodine) was “characteristic increase in Po and reduction in unitary conductance”.
